Test results reported in ChEMBL document CHEMBL1143930, “S-Euglobals: biomimetic synthesis, antileishmanial, antimalarial, and antimicrobial activities” (Bioorg Med Chem, 2008).
≈ marks a conversion by molar mass, not a printed value. Calls of active or inactive are those of the source. No cut-off for these calls is given here.

Key:
Vero [1] = assay: Cytotoxicity against african green monkey Vero cells by neutral red assay up to 25 ug/mL; type: cell-based; conditions: chlorocebus sabaeus
Method in brief: (§1)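 Cells were seeded at 25,000 per well and incubated 24 h. Test samples were added at a range of concentrations, followed by a further 48 h incubation. Viable cells were quantified by Neutral Red uptake, and IC50 was read from dose curves of percent growth versus concentration.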

[2] = Cytotoxicity against pig LLC-PK11 cells by neutral red assay up to 25 ug/mL; type: cell-based, Sus scrofa; method in brief: as §1
Plasmodium falciparum [3] = assay: Antimalarial activity against chloroquine-resistant Plasmodium falciparum W2 by LDH release; type: functional, organism-based
Method in brief: (§2)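 Infected red cells (W2 or D6), 2% parasitemia, 2% hematocrit, in RPMI 1640 with 10% human serum and 60 µg/mL amikacin, exposed to serial sample dilutions. Incubated 72 h at 37 C under 90% N2/5% O2/5% CO2. Parasite LDH measured with Malstat reagent (30 min, room temperature), then NBT/PES 1 h in dark, stopped with 5% acetic acid, read at 650 nm. IC50 from dose-response curves.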

Candida albicans = assay: Antifungal activity against Candida albicans; type: functional, organism-based
Method in brief: (§3)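 Modified NCCLS broth microdilution. Samples in DMSO were serially diluted in 0.9% saline and tested in duplicate. Inocula were matched to the 0.5 McFarland standard by absorbance at 630 nm, then diluted in broth. Growth, solvent and media controls were included. Plates were read at 630 nm before and after incubation, and IC50 was taken from percent growth versus concentration.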

SK-OV-3 [4] = assay: Cytotoxicity against human SK-OV3 cells by neutral red assay up to 25 ug/mL; type: functional, cell-based; method in brief: as §1
Leishmania donovani = assay: Antileishmanial activity against Leishmania donovani promastigotes after 48 hrs by Alamar blue assay; type: functional, organism-based
Method in brief: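 L. donovani promastigotes were grown in RPMI 1640 with 10% fetal calf serum at 26 C. A 3-day-old culture was diluted to 5 × 10^5 promastigotes/mL, and drug dilutions were made directly in the cell suspension. After 48 h at 26 C, growth was read by Alamar Blue fluorescence (ex 544/em 590 nm). IC50 and IC90 came from percent growth versus concentration curves.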

[5] = Selectivity index, ratio of IC50 for african green monkey (Cercopithecus aethiops) Vero cells to IC50 for Plasmodium falciparum D6; type: functional
Method in brief: (§4)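 The index is IC50 in Vero cells (Neutral Red, 48 h exposure) divided by IC50 against P. falciparum D6 or W2. For the parasite assay, infected erythrocytes at 2% parasitemia and 2% hematocrit in RPMI 1640 with 10% human serum were incubated 72 h at 37 C under 90% N2, 5% O2, 5% CO2. Parasite LDH was measured with Malstat plus NBT/PES at 650 nm.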

SK-MEL [6] = assay: Cytotoxicity against human SKMEL cells by neutral red assay; type: functional, cell-based; method in brief: as §1
BT-549 [7] = assay: Cytotoxicity against human BT549 cells by neutral red assay up to 25 ug/mL; type: functional, cell-based; method in brief: as §1
Aspergillus fumigatus = assay: Antifungal activity against Aspergillus fumigatus; type: functional, organism-based; method in brief: as §3
KB = assay: Cytotoxicity against human KB cells by neutral red assay up to 25 ug/mL; type: functional, cell-based; method in brief: as §1
[8] = Selectivity index, ratio of IC50 for african green monkey (Cercopithecus aethiops) Vero cells to IC50 for Plasmodium falciparum W2; type: functional; method in brief: as §4
Cryptococcus neoformans = assay: Antifungal activity against Cryptococcus neoformans; type: functional, organism-based; method in brief: as §3
Plasmodium falciparum [9] = assay: Antimalarial activity against chloroquine-sensitive Plasmodium falciparum D6 by LDH release assay; type: functional, organism-based; method in brief: as §2
BT-549 [10] = assay: Cytotoxicity against human BT549 cells by neutral red assay; type: functional, cell-based; method in brief: as §1
SK-MEL [11] = assay: Cytotoxicity against human SKMEL cells by neutral red assay up to 25 ug/mL; type: functional, cell-based; method in brief: as §1
SK-OV-3 [12] = assay: Cytotoxicity against human SK-OV3 cells by neutral red assay; type: functional, cell-based; method in brief: as §1
Vero [13] = assay: Cytotoxicity against african green monkey Vero cells by neutral red assay; type: cell-based; conditions: chlorocebus sabaeus; method in brief: as §1
[14] = Cytotoxicity against pig LLC-PK11 cells by neutral red assay; type: cell-based; conditions: Sus scrofa; method in brief: as §1

Compound	Activity (Vero [1])	Activity [2]	IC50 (Plasmodium falciparum [3])	Activity (Candida albicans)	Activity (SK-OV-3 [4])	IC50 (Leishmania donovani)	IC90 (Leishmania donovani)	Selectivity index [5]	IC50 (SK-MEL [6])	Activity (BT-549 [7])	Activity (Aspergillus fumigatus)	Activity (KB)	Selectivity index [8]	Activity (Cryptococcus neoformans)	IC50 (Plasmodium falciparum [9])	IC50 (BT-549 [10])	Activity (SK-MEL [11])	IC50 (SK-OV-3 [12])	IC50 (Vero [13])	IC50 [14]
CC(C)CC(=O)c1c(O)c(C=O)c(O)c2c1O[C@@]1(C)[C@H](CC[C@H]3[C@@H]1C3(C)C)C2	Not Active	Not Active	2.7 µg/mL (≈ 6.99 µM)	inactive	inactive	5.5 µg/mL (≈ 14.2 µM)	28 µg/mL (≈ 72.4 µM)	>7.4	25 µg/mL (≈ 64.7 µM)	inactive	inactive	inactive	>9.3	inactive	3.4 µg/mL (≈ 8.8 µM)	–	–	–	–	–
CC(C)C[C@H]1C[C@]2(CC[C@@H]3C[C@H]2C3(C)C)Oc2c(C=O)c(O)c(C=O)c(O)c21 [ROBUSTADIAL B]	Not Active	Not Active	4.76 µg/mL (≈ 12.3 µM)	inactive	inactive	16 µg/mL (≈ 41.4 µM)	16 µg/mL (≈ 41.4 µM)	>5.6	–	–	inactive	inactive	>5.3	inactive	4.5 µg/mL (≈ 11.6 µM)	25 µg/mL (≈ 64.7 µM)	inactive	–	–	–
CC(C)C[C@@H]1C[C@@]2(CC[C@@H]3C[C@H]2C3(C)C)Oc2c(C=O)c(O)c(C=O)c(O)c21 [ROBUSTADIAL A]	–	–	2.8 µg/mL (≈ 7.24 µM)	inactive	–	20 µg/mL (≈ 51.7 µM)	39 µg/mL (≈ 101 µM)	4	> 25 µg/mL	–	inactive	inactive	6.8	inactive	4.76 µg/mL (≈ 12.3 µM)	19 µg/mL (≈ 49.2 µM)	–	> 25 µg/mL	19 µg/mL (≈ 49.2 µM)	17 µg/mL (≈ 44 µM)
